From ChEMBL document CHEMBL3046552, “Synthesis and antiviral bioactivities of 2-cyano-3-substituted-amino(phenyl) methylphosphonylacrylates (acrylamides) containing alkoxyethyl moieties” (2010)

Key:
Type in all cases: functional
[1] = test system: Tobacco mosaic virus; experiment: In vivo antiviral activity against Tobacco mosaic virus (TMV) infected left side of tobacco leaves assessed as inactivation effect by decreasing local lesion number at 500 mg/l co-incubated with virus for 30 min before inoculation onto leaves measured at 3-4 days after viral challenge
In short: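 TMV, purified from infected N. tabacum leaves by grinding in phosphate buffer and PEG precipitation at 4 °C, was mixed with an equal volume of compound solution for 30 min. The mixture was inoculated on the left half of the leaf and a solvent-virus mixture on the right half as control. Local lesions recorded 3-4 days later.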

[2] = test system: Tobacco mosaic virus; experiment: In vivo antiviral activity against Tobacco mosaic virus (TMV) infected left side of tobacco leaves assessed as curative effect by decreasing local lesion number at 500 mg/l treated after viral inoculation measured at 3-4 days after viral challenge
In short: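 Curative mode: N. tabacum leaves of the same age; compound solution smeared on left half, solvent on right half as control. Local lesions counted 3-4 days after inoculation; three repeats per compound. Inhibition rate derived from average lesion numbers of treated versus untreated control halves. TMV purified from infected leaves (PEG precipitation, 4 °C).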

[3] = test system: Tobacco mosaic virus; experiment: In vivo antiviral activity against Tobacco mosaic virus (TMV) infected left side of tobacco leaves assessed as protective effect by decreasing local lesion number at 500 mg/l treated 12 hr before viral inoculation measured at 3-4 days after viral challenge
In short: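 Protective mode: compound solution smeared on the left half of same-age N. tabacum leaves, solvent on the right half as control. After 12 h, the leaves were dusted with silicon carbide and brush-inoculated with TMV at 6 × 10^-3 mg/mL. Local lesions counted 3-4 days after inoculation.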

CCOC(=O)/C(C#N)=C(\NC(c1ccccc1)P(=O)(OCCOC)OCCOC)SC (configuration not stated)
inhibition in vivo at 500 µg/mL [1]: 28.3% | inhibition in vivo at 500 µg/mL [2]: 32.1% | inhibition in vivo at 500 µg/mL [3]: 21%

COCCOC(=O)/C(C#N)=C(\NC(c1ccccc1)P(=O)(OCCOC)OCCOC)SC (configuration not stated)
inhibition in vivo at 500 µg/mL [1]: 41.9% | inhibition in vivo at 500 µg/mL [2]: 43.1% | inhibition in vivo at 500 µg/mL [3]: 40%

CCOCCOC(=O)/C(C#N)=C(\NC(c1ccccc1)P(=O)(OCCOC)OCCOC)SC (configuration not stated)
inhibition in vivo at 500 µg/mL [1]: 12.2% | inhibition in vivo at 500 µg/mL [2]: 23.7% | inhibition in vivo at 500 µg/mL [3]: 0%

COCCOP(=O)(OCCOC)C(N/C(SC)=C(/C#N)C(=O)OCCOc1ccccc1)c1ccccc1 (configuration not stated)
inhibition in vivo at 500 µg/mL [1]: 21% | inhibition in vivo at 500 µg/mL [2]: 31% | inhibition in vivo at 500 µg/mL [3]: 14.4%

COCCOP(=O)(OCCOC)C(N/C(SC)=C(/C#N)C(N)=O)c1ccccc1 (configuration not stated)
inhibition in vivo at 500 µg/mL [1]: 66.7% | inhibition in vivo at 500 µg/mL [2]: 43.2% | inhibition in vivo at 500 µg/mL [3]: 50%

COCCOP(=O)(OCCOC)C(N/C(SC)=C(/C#N)C(=O)NCc1ccccc1)c1ccccc1 (configuration not stated)
inhibition in vivo at 500 µg/mL [1]: 32.1% | inhibition in vivo at 500 µg/mL [2]: 29.6% | inhibition in vivo at 500 µg/mL [3]: 39.7%

COCCOP(=O)(OCCOC)C(N/C(SC)=C(/C#N)C(=O)OC)c1ccccc1F (configuration not stated)
inhibition in vivo at 500 µg/mL [1]: 41% | inhibition in vivo at 500 µg/mL [2]: 34.5% | inhibition in vivo at 500 µg/mL [3]: 22%

CCOC(=O)/C(C#N)=C(\NC(c1ccccc1F)P(=O)(OCCOC)OCCOC)SC (configuration not stated)
inhibition in vivo at 500 µg/mL [1]: 0% | inhibition in vivo at 500 µg/mL [2]: 21.7% | inhibition in vivo at 500 µg/mL [3]: 0%

COCCOC(=O)/C(C#N)=C(\NC(c1ccccc1F)P(=O)(OCCOC)OCCOC)SC (configuration not stated)
inhibition in vivo at 500 µg/mL [1]: 0% | inhibition in vivo at 500 µg/mL [2]: 9.9% | inhibition in vivo at 500 µg/mL [3]: 0%

CCOCCOC(=O)/C(C#N)=C(\NC(c1ccccc1F)P(=O)(OCCOC)OCCOC)SC (configuration not stated)
inhibition in vivo at 500 µg/mL [1]: 33.3% | inhibition in vivo at 500 µg/mL [2]: 31.4% | inhibition in vivo at 500 µg/mL [3]: 21.9%

COCCOP(=O)(OCCOC)C(N/C(SC)=C(/C#N)C(=O)OCCOc1ccccc1)c1ccccc1F (configuration not stated)
inhibition in vivo at 500 µg/mL [1]: 44% | inhibition in vivo at 500 µg/mL [2]: 41.8% | inhibition in vivo at 500 µg/mL [3]: 29%

COCCOP(=O)(OCCOC)C(N/C(SC)=C(/C#N)C(N)=O)c1ccccc1F (configuration not stated)
inhibition in vivo at 500 µg/mL [1]: 44.8% | inhibition in vivo at 500 µg/mL [2]: 22% | inhibition in vivo at 500 µg/mL [3]: 30%

COCCOP(=O)(OCCOC)C(N/C(SC)=C(/C#N)C(=O)NCc1ccccc1)c1ccccc1F (configuration not stated)
inhibition in vivo at 500 µg/mL [1]: 40.8% | inhibition in vivo at 500 µg/mL [2]: 28.6% | inhibition in vivo at 500 µg/mL [3]: 39.9%

CCOCCOP(=O)(OCCOCC)C(N/C(SC)=C(/C#N)C(=O)OC)c1ccccc1 (configuration not stated)
inhibition in vivo at 500 µg/mL [1]: 0% | inhibition in vivo at 500 µg/mL [2]: 4.3% | inhibition in vivo at 500 µg/mL [3]: 0%

CCOCCOP(=O)(OCCOCC)C(N/C(SC)=C(/C#N)C(=O)OCC)c1ccccc1 (configuration not stated)
inhibition in vivo at 500 µg/mL [1]: 35.4% | inhibition in vivo at 500 µg/mL [2]: 51.1% | inhibition in vivo at 500 µg/mL [3]: 45.9%

CCOCCOP(=O)(OCCOCC)C(N/C(SC)=C(/C#N)C(=O)OCCOC)c1ccccc1 (configuration not stated)
inhibition in vivo at 500 µg/mL [1]: 78.9% | inhibition in vivo at 500 µg/mL [2]: 58.8% | inhibition in vivo at 500 µg/mL [3]: 60.2%

CCOCCOC(=O)/C(C#N)=C(\NC(c1ccccc1)P(=O)(OCCOCC)OCCOCC)SC (configuration not stated)
inhibition in vivo at 500 µg/mL [1]: 29.5% | inhibition in vivo at 500 µg/mL [2]: 46.4% | inhibition in vivo at 500 µg/mL [3]: 40.7%

CCOCCOP(=O)(OCCOCC)C(N/C(SC)=C(/C#N)C(=O)OCCOc1ccccc1)c1ccccc1 (configuration not stated)
inhibition in vivo at 500 µg/mL [1]: 31.9% | inhibition in vivo at 500 µg/mL [2]: 44.1% | inhibition in vivo at 500 µg/mL [3]: 3.8%

CCOCCOP(=O)(OCCOCC)C(N/C(SC)=C(/C#N)C(N)=O)c1ccccc1 (configuration not stated)
inhibition in vivo at 500 µg/mL [1]: 80% | inhibition in vivo at 500 µg/mL [2]: 56.7% | inhibition in vivo at 500 µg/mL [3]: 54.4%

CCOCCOP(=O)(OCCOCC)C(N/C(SC)=C(/C#N)C(=O)NCc1ccccc1)c1ccccc1 (configuration not stated)
inhibition in vivo at 500 µg/mL [1]: 40.1% | inhibition in vivo at 500 µg/mL [2]: 47.3% | inhibition in vivo at 500 µg/mL [3]: 34.5%

CCOCCOP(=O)(OCCOCC)C(N/C(SC)=C(/C#N)C(=O)OC)c1ccccc1F (configuration not stated)
inhibition in vivo at 500 µg/mL [1]: 12% | inhibition in vivo at 500 µg/mL [2]: 33% | inhibition in vivo at 500 µg/mL [3]: 0%

CCOCCOP(=O)(OCCOCC)C(N/C(SC)=C(/C#N)C(=O)OCC)c1ccccc1F (configuration not stated)
inhibition in vivo at 500 µg/mL [1]: 33.4% | inhibition in vivo at 500 µg/mL [2]: 45.6% | inhibition in vivo at 500 µg/mL [3]: 12.9%

CCOCCOP(=O)(OCCOCC)C(N/C(SC)=C(/C#N)C(=O)OCCOC)c1ccccc1F (configuration not stated)
inhibition in vivo at 500 µg/mL [1]: 85.5% | inhibition in vivo at 500 µg/mL [2]: 60% | inhibition in vivo at 500 µg/mL [3]: 58.9%

CCOCCOC(=O)/C(C#N)=C(\NC(c1ccccc1F)P(=O)(OCCOCC)OCCOCC)SC (configuration not stated)
inhibition in vivo at 500 µg/mL [1]: 40.2% | inhibition in vivo at 500 µg/mL [2]: 41.9% | inhibition in vivo at 500 µg/mL [3]: 31%

CCOCCOP(=O)(OCCOCC)C(N/C(SC)=C(/C#N)C(=O)OCCOc1ccccc1)c1ccccc1F (configuration not stated)
inhibition in vivo at 500 µg/mL [1]: 23.7% | inhibition in vivo at 500 µg/mL [2]: 27.7% | inhibition in vivo at 500 µg/mL [3]: 30.7%

CCOCCOP(=O)(OCCOCC)C(N/C(SC)=C(/C#N)C(N)=O)c1ccccc1F (configuration not stated)
inhibition in vivo at 500 µg/mL [1]: 33.9% | inhibition in vivo at 500 µg/mL [2]: 30.6% | inhibition in vivo at 500 µg/mL [3]: 30%

CCOCCOP(=O)(OCCOCC)C(N/C(SC)=C(/C#N)C(=O)NCc1ccccc1)c1ccccc1F (configuration not stated)
inhibition in vivo at 500 µg/mL [1]: 79.9% | inhibition in vivo at 500 µg/mL [2]: 54.3% | inhibition in vivo at 500 µg/mL [3]: 55.4%

COCCOP(=O)(OCCOC)C(N/C(SC)=C(/C#N)C(=O)OC)c1ccccc1 (configuration not stated)
inhibition in vivo at 500 µg/mL [1]: 0% | inhibition in vivo at 500 µg/mL [2]: 28.8% | inhibition in vivo at 500 µg/mL [3]: 0%

CNCC(=O)N[C@@H](CO)C(=O)N[C@H]1[C@H](O)[C@@H](O)[C@H](n2ccc(N)nc2=O)O[C@@H]1C(N)=O [NINGNANMYCIN]
inhibition in vivo at 500 µg/mL [1]: 96% | inhibition in vivo at 500 µg/mL [2]: 58.9% | inhibition in vivo at 500 µg/mL [3]: 57.7%
